# According to ChEMBL document CHEMBL4433215, “SAR Studies and Biological Characterization of a Chromen-4-one Derivative as an Anti-Trypanosoma brucei Agent” (ACS Med Chem Lett, 2019):
# Experiments:
# Trypanosoma brucei [1] = experiment: Antitrypanosomal activity against Trypanosoma brucei bloodstream form assessed as parasite growth inhibition at 10 uM after 72 hrs by resazurin dye-based assay relative to control; type: functional; conditions: read-out: GI
# How it was run: (§1)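 T. brucei bloodstream forms were screened first. Compounds giving over 70% parasite growth inhibition then went to a full dose–response curve to derive EC50. Pentamidine was the reference.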
# Trypanosoma brucei [2] = experiment: Antitrypanosomal activity against Trypanosoma brucei bloodstream form after 72 hrs by resazurin dye-based assay relative to control; type: functional, organism-based; how it was run: as §1
# [3] = Cytotoxicity against human THP1 cells by MTT assay; type: cell-based, THP-1
# [4] = Selectivity index, ratio of CC50 for cytotoxicity against human THP1 cells to EC50 for antitrypanosomal activity against Trypanosoma brucei bloodstream form; type: toxicity, cell-based; conditions: read-out: Ratio CC50/EC50
# [5] = target: Voltage-gated inwardly rectifying potassium channel KCNH2 (Homo sapiens, UniProt Q12809); experiment: Inhibition of human ERG at 10 uM after 2 hrs by fluorescence polarization assay
# Voltage-gated inwardly rectifying potassium channel KCNH2, sequence (Q12809 whole entry): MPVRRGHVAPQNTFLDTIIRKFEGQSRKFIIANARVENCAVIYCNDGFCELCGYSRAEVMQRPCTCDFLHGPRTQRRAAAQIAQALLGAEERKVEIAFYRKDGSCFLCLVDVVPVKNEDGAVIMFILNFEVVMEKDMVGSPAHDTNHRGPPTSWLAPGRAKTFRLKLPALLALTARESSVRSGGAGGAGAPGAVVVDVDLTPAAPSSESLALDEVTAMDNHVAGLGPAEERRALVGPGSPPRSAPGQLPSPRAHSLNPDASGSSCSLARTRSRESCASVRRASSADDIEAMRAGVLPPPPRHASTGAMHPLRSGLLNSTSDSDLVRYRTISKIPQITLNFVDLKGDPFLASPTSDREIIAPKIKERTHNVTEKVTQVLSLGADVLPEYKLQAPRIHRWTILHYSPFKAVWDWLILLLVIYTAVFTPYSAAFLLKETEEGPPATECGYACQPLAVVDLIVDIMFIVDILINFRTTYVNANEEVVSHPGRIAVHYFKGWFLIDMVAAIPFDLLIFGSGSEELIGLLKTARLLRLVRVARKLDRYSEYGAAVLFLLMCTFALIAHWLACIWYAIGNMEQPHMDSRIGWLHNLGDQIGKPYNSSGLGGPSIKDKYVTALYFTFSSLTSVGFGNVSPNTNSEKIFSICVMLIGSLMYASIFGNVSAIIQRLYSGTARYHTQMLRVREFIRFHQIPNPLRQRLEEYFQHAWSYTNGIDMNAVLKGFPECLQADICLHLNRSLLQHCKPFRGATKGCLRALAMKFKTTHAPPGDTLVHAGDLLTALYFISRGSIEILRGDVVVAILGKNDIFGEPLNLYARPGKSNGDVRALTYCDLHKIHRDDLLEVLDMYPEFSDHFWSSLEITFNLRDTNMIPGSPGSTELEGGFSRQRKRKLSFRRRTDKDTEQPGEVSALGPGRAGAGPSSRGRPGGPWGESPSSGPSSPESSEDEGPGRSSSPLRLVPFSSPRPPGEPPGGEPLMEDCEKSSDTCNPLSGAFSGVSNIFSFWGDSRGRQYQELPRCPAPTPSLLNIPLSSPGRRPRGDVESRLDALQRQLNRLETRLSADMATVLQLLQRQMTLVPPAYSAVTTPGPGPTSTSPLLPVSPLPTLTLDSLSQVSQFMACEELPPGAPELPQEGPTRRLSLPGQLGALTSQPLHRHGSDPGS
# How it was run: (§2)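 Single-concentration screen at 10 μM within an early in vitro ADME-tox panel, covering cytotoxicity in A549 cells and hERG inhibition.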
# 786-0 = experiment: Mitochondrial toxicity in human 786-O cells at 10 uM after 6 hrs by MitoTracker Red chloromethyl-X-rosamine based assay; type: cell-based; conditions: 786-0, 6 h
# [6] = Cytotoxicity against human A549 cells assessed as cell growth at 10 uM after 48 hrs by cell-titer-Glo assay relative to control; type: cell-based; conditions: read-out: Activity; how it was run: as §2
Compound,EC50 (Trypanosoma brucei [2]),IC50 (Trypanosoma brucei [2]),inhibition of growth at 10 µM (Trypanosoma brucei [1]),CC50 [3],selectivity ratio [4],inhibition (INH) [5],Activity (786-0),"viability at 48 h, 10 µM [6]"
CCCOc1c(-c2ccc3c(c2)OCO3)oc2cc(OC)ccc2c1=O,> 10 µM,–,20%,12.5 to 25 µM,–,Not Active,Non-Toxic,–
COc1ccc2oc(-c3ccc4c(c3)OCO4)c(O)c(=O)c2c1,–,–,19%,< 12.5 µM,–,Not Active,Non-Toxic,–
O=c1c(O)c(-c2ccc3c(c2)OCO3)oc2ccc(Cl)cc12,–,–,13%,< 12.5 µM,–,Not Active,Non-Toxic,–
COc1ccc2c(=O)c(O)c(-c3ccc4c(c3)OCCO4)oc2c1,> 10 µM,–,71%,50 to 100 µM,–,Not Active,Non-Toxic,–
Cc1ccc2oc(-c3ccc4c(c3)OCO4)c(O)c(=O)c2c1,4.1 µM,–,99%,< 12.5 µM,3,Not Active,Non-Toxic,–
COc1ccc2c(=O)c(OC(=O)C3CCCCC3)c(-c3ccc4c(c3)OCO4)oc2c1,0.5 µM,–,98%,12.5 to 25 µM,25,Not Active,Non-Toxic,–

# More lines, main results first:
EC50 (Trypanosoma brucei [2]),IC50 (Trypanosoma brucei [2]),Compound,inhibition of growth at 10 µM (Trypanosoma brucei [1]),CC50 [3],selectivity ratio [4],inhibition (INH) [5],Activity (786-0),"viability at 48 h, 10 µM [6]"
3.8 µM,–,O=c1c(O)c(-c2ccc3c(c2)OCO3)oc2cc(Cl)ccc12,83%,< 12.5 µM,3,Not Active,Non-Toxic,< 0%
0.6 µM,–,CCCCC(=O)Oc1c(-c2ccc3c(c2)OCO3)oc2cc(OC)ccc2c1=O,100%,< 12.5 µM,22,Not Active,Non-Toxic,–
2.4 µM,–,O=c1c(O)c(-c2ccc3c(c2)OCO3)oc2cc(F)ccc12,98%,< 12.5 µM,8,Not Active,Non-Toxic,–
> 10 µM,–,COc1ccc2c(=O)c(O)c(-c3ccc4c(c3)OC(F)(F)O4)oc2c1,47%,> 100 µM,–,Not Active,Non-Toxic,–
–,0.00155 µM,N=C(N)c1ccc(OCCCCCOc2ccc(C(=N)N)cc2)cc1 [PENTAMIDINE],–,–,–,–,–,–
